An excerpt weighted towards active compounds, which were near 9.3% of everything screened.
PostGolgi ctrl = yeast control strain growth, post-Golgi counter-screen | AID 738 | efflux-deficient yeast background strain, growth absorbance A615, 16 h | inhibition, % at 10 µM | 5% of 98,000 active
Ecoli tolC = E. coli tolC mutant growth inhibition. 2.2% of 65,000 active. growth inhibition, % at 10 µM (by protocol). E. coli BW25113 tolC mutant growth, OD615;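 active means growth inhibition at or above a cutoff equal to the mean over every tested compound plus 3 SD, cut at about 60% in these data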;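 further: growth measured after 20 h incubation at 37 °C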
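Test system: E. coli BW25113 ΔtolC::kan bacteria | Medium: Kanamycin-containing LB broth (50 µg/mL) | Dosing: One dose of 10 µM final | Times: 20 h incubation with compound, 37 °C | Detection: Optical density read at 615 nm | Read-out basis: Percent growth inhibition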
D1 mod = allosterically modulates the human D1 dopamine receptor | 5.9% of 58,000 active | HEK293 D1, CRE-luciferase, dopamine EC30 potentiation; actives deviate in either direction | B-score at 10 µM | P21728;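 active means luminescence count or its row- and column-corrected plate score outside the 99.7% band of the plate's sample wells, on either side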
hDAT+cocaine = modulates human dopamine transporter uptake under cocaine | Q01959 | LLC-PK1 hDAT cells, [14C]-dopamine uptake with cocaine IC80; actives deviate in either direction | B-score at 10 µM | 1.3% of 110,000 active;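 active means Z score or B-score, a plate-position-corrected score, falls beyond the plate's 99.7% confidence bounds, in either direction; inactive means both scores lie inside the 99.7% bounds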;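 further: scored against the spread of the other compound wells on the same plate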
Target sequence (Q01959 whole entry, looked up): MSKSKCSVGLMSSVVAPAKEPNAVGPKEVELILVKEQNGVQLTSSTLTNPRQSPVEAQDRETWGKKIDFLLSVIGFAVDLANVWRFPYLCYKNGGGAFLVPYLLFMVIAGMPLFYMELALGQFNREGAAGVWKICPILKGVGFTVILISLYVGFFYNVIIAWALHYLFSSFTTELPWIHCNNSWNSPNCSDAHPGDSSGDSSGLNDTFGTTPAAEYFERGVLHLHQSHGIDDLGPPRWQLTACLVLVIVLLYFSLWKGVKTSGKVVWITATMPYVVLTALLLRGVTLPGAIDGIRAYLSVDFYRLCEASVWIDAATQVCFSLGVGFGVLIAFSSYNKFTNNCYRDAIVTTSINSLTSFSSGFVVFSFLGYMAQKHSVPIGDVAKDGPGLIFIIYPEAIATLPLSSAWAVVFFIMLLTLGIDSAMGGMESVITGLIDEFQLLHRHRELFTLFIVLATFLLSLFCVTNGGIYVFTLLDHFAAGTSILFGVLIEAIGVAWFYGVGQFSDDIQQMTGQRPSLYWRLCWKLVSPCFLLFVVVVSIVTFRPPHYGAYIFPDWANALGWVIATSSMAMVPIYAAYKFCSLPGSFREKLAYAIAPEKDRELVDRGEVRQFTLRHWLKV
PostGolgi yeast = growth inhibition of a yeast mutant, post-Golgi transport screen. 0.9% of 98,000 active. inhibition, % at 10 µM. post-Golgi transport phenotypic cell assay;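 further: yeast cells grown in 1536-well plates; yeast grown about 18 h at 30C before absorbance read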
E coli WT exp = E. coli BW25113 growth inhibition, expanded screen; growth inhibition, % at 100 µM; OD600 absorbance; 0.15% of 98,000 active;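 active means growth inhibition above about 50% at one test dose, limit read from the data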;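 further: growth measured after 20 h incubation at 37 °C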
The depositor's hits bear a star; x = not tested or not shown. Unless noted, no stated cut-off is given here; in the data, active means inhibition above about 30%; inactive means the rest.

SMILES | PostGolgi ctrl | Ecoli tolC | D1 mod | hDAT+cocaine | PostGolgi yeast | E coli WT exp
Cc1ccc(-c2nnc(-c3ccccc3)c(N3CCOCC3)n2)cc1 | 21 | x | x | 1.3 | 13 | 2
O=C(COc1ccc(Cl)cc1)Nc1ccc(N2CCN(C(=O)c3ccco3)CC2)cc1 | 13 | x | x | -0.018 | 88* | -6
CCOC(=O)N1CCN(C(=O)CN(c2cccc(C(F)(F)F)c2)S(C)(=O)=O)CC1 | 7 | -13 | 1.6 | -8.7* | 5 | 5
Cc1ccc(-c2noc(CCC(=O)N(C)c3ccccc3C)n2)cc1 | 20 | 11 | -0.061 | 1.2 | 0 | 1
COc1cc(OC)c(C#N)c(S(=O)Cc2ccccc2)c1 (stereo not drawn) | 36* | 0 | -0.25 | -0.38 | 13 | 0
CCC1SC(=NC(=O)c2ccc(Cl)c(Cl)c2)NC1=O (stereo not drawn) | 35* | 38 | -1.4 | -0.52 | -3 | 10
CCc1c(C(=O)Nc2cc(C)ccc2OC)[nH]c(C)c1C(C)=O | 55* | -4 | -0.97 | -0.56 | 29 | -19
CCOc1ccc2cc(/C=C/C(=O)c3ccco3)c(Cl)nc2c1 | 19 | x | x | x | 11 | -17
CCC(C)(C)n1nnnc1CN(Cc1ccc(Cl)cc1)Cc1ccco1 | 15 | 81* | x | x | 2 | 3
CC1CCCCN1CCNC(=O)c1ccc2c(=O)n(CCc3ccccc3)c(=O)[nH]c2c1 (stereo not drawn) | -3 | 8 | -3.7* | x | 4 | 10
Cc1cc(=O)oc(C)c1C(=O)OCC(=O)c1ccccc1 | 0 | 8 | -0.43 | -0.22 | 0 | 10
COC(=O)CN1C(=O)Nc2ccc(Br)cc2C1c1ccccc1Cl (stereo not drawn) | 33* | x | x | 0.72 | -9 | -2
CCOC(=O)N1CCC(NC(=O)CC(NS(=O)(=O)c2ccc(Cl)cc2)c2ccco2)CC1 (stereo not drawn) | 8 | 24 | x | x | 17 | -3
CSc1nc2ccc(S(=O)(=O)N3CCCCC3)cc2s1 | 3 | x | x | -0.11 | -1 | -9
Cc1ccc2c(CC(=O)OCc3nc(N)nc(Nc4ccccc4C)n3)coc2c1 | 36* | 72* | 0.4 | 0.57 | 6 | 3
CCOc1cc(NC(=O)c2ccco2)c(OCC)cc1NC(=O)COc1ccccc1C | x | -6 | -1.2 | 0.21 | x | x
Cc1cc(NC(=O)c2ccoc2C)no1 | x | x | x | 0.22 | x | x
CN(C)S(=O)(=O)c1ccc(/C(O)=C2/C(=O)C(=O)N(CCN3CCCCC3)C2c2cccnc2)cc1 (stereo not drawn) | x | -26 | -0.035 | x | x | x
O=C(CSc1ccc2nnc(-c3ccccn3)n2n1)NCc1ccco1 | 3 | -11 | 0.064 | -0.36 | 1 | 4
COc1cccc(NC(=O)CN2CCN(c3ccc(F)cc3)CC2)c1 | 0 | -9 | 0.61 | -2.5* | 1 | -2
CCN(CC)S(=O)(=O)c1cccc(C(=O)NC(C(=O)Nc2nnc(C)s2)C(C)C)c1 (stereo not drawn) | 4 | x | x | 0.87 | -7 | 4
Cc1cccc(N2CC(c3nc4ccccc4n3C)CC2=O)c1C (stereo not drawn) | x | 100* | 0.72 | -0.58 | x | x
Nc1nc(N)nc(-c2ccc(Oc3ccccc3)cc2)n1 | 22 | x | x | 1.1 | 11 | -9
Cc1cc(C)c(NC(=O)CN(C2CCCCC2)C2CCCCC2)c(C)c1 | 53* | x | x | -0.48 | 32* | 0
COc1ccc2nc(NCCCNC(=O)c3cc(OC)c(OC)c(OC)c3)c(C#N)cc2c1 | 3 | 8 | 0.094 | 0.012 | 34* | 7
SMILES | PostGolgi ctrl | Ecoli tolC | D1 mod | hDAT+cocaine | PostGolgi yeast | E coli WT exp
CCOC(=O)CC(=O)CSc1[nH]c(=O)cc(C)c1C#N | 16 | 7 | -0.14 | -0.47 | -4 | -13
Cc1ccccc1-n1nc(C)c2cc(C(=O)N3CCN(S(=O)(=O)c4ccc(F)cc4)CC3)sc21 | 19 | 8 | -0.038 | 0.01 | 37* | -2
CCOC(=O)c1c(-c2ccccc2)csc1NC(=O)CSc1nnnn1C | 38* | 49 | 0.38 | -0.31 | 3 | -14
CC(C)(C)c1[nH]nc2c1C(Cc1ccccc1)C(C#N)=C(N)O2 (stereo not drawn) | 40* | 64* | -0.58 | 0.45 | -7 | 10
O=C(CCSc1ccc(Cl)cc1)NC1CCCCC1 | 6 | x | x | x | 0 | 5
COc1ccc(C(=O)Cn2c(N3CCOCC3)nc3ccccc32)cc1OC | x | -17 | -3* | x | x | x
CCSc1nnc(NC(=O)c2nc(-c3ccccc3)n(-c3ccccc3)n2)s1 | 16 | 78* | -0.45 | 1.4 | 2 | -8
O=C(NCc1ccco1)C(c1ccccc1)N(C(=O)Cc1cccs1)c1ccccc1F (stereo not drawn) | 6 | x | x | 0.24 | -1 | 0
COc1ccc(Cn2nc(C)n(N(C)c3ncc(C(F)(F)F)cc3Cl)c2=O)cc1 | 6 | x | x | -0.98 | -3 | 7
CCCC1=C(C(=O)OCC)C(c2cc(Cl)cc(OC)c2OCC(=O)OCC)NC(=O)N1 (stereo not drawn) | 11 | 83* | 0.17 | 0.12 | 0 | 6
COc1cc(C)nc(N(Cc2ccccc2)S(=O)(=O)c2ccccc2)n1 | 33* | 55 | -0.04 | 0.1 | -1 | -15
COc1ccc(-n2nc(C(=O)NCC(=O)NCc3ccco3)c3ccccc3c2=O)cc1 | -5 | 0 | 0.55 | 0.89 | 0 | -7
Cc1cccc(NC(=S)c2nc3ccccc3s2)c1 | 5 | x | x | x | -5 | -19
Cc1onc(-c2ccccc2Cl)c1C(=O)N1CCN(c2cccc(Cl)c2)CC1 | -7 | 9 | x | -1.1 | 20 | 4
CC(C)NC(=O)CCNC(=O)c1ccc(F)cc1 | -8 | -12 | 0.42 | 0.34 | -6 | -3
O=S(=O)(NCC1CCCO1)c1ccc2c(c1)OCCO2 (stereo not drawn) | -3 | -3 | 0.046 | 0.15 | 2 | 13
CN(c1cccc(NC(=O)CN2C(=O)c3ccccc3S2(=O)=O)c1)S(C)(=O)=O | 33* | -4 | -0.83 | 0.36 | 6 | 2
O=C(CSc1ccc2nnc(-c3ccc(Cl)cc3)n2n1)N1CCN(c2ccccc2)CC1 | x | -8 | -0.023 | x | x | x
CCOC(=O)c1sc(N/N=C/c2cccc(C)c2)nc1C | 38* | x | x | -0.7 | 2 | -13
CC(C)N(Cc1nc(-c2ccc(Cl)cc2)no1)C(=O)CN(C)S(=O)(=O)c1ccc(Cl)cc1 | 52* | 27 | 0.036 | -0.13 | -3 | -19
Cc1cc(C(=O)CN2C(=O)c3ccccc3S2(=O)=O)c(C)n1-c1ccccc1 | 26 | 20 | -5* | 1.4 | 4 | -7
C#Cc1ccc([C@@H]2C=C(C(=O)N3CCOCC3)O[C@H](OCC)[C@H]2CCCO)cc1 | x | x | x | -0.27 | x | x
Brc1ccc2[nH]c3c(N4CCc5ccccc5C4)ncnc3c2c1 | 76* | x | x | 1.1 | 42* | -19
O=C(C#Cc1ccccc1)c1ccc([N+](=O)[O-])cc1 | 36* | x | x | -0.99 | 11 | 2
COC(=O)C(C(=O)NCC1CCCO1)C1CCCC1 (stereo not drawn) | 7 | x | x | 0.0065 | 23 | -5
COc1cc(-c2c(C#N)c(N)nc3c2CCCC3)ccc1O | 11 | 8 | -0.43 | -0.23 | 3 | 0

Compound activity as filed in PubChem BioAssay.
